≈ marks a conversion by molar mass, not a printed value. Calls of active or inactive are those of the source. No cut-off for these calls is given here.
Experiments:
Bacillus cereus [1] = experiment: Bactericidal activity against Bacillus cereus clinical isolate after 72 hrs by serial subcultivation method; type: functional
Trichoderma viride [2] = experiment: Antifungal activity against Trichoderma viride IAM 5061 after 72 hrs by serial dilution technique; type: functional; conditions: IAM 5061, 72 h
Procedure, shortened: (§1)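 Serial dilution in malt broth; compounds from 1 mg/ml stocks in 5% DMSO; 72 h at 28 °C. MIC is the lowest concentration with no visible growth under a binocular microscope. Run in duplicate, repeated three times.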

Talaromyces funiculosus [3] = experiment: Fungicidal activity against Penicillium funiculosum ATCC 36839 after 72 hrs by serial subcultivation method; type: functional; conditions: ATCC 36839, 72 h
Aspergillus flavus [4] = experiment: Antifungal activity against Aspergillus flavus ATCC 9643 after 72 hrs by serial dilution technique; type: functional; conditions: ATCC 9643, 72 h; procedure, shortened: as §1
Bacillus cereus [5] = experiment: Antibacterial activity against Bacillus cereus clinical isolate after 24 hr by microdilution test; type: functional
Procedure, shortened: (§2)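 Broth microdilution in LB medium, about 1.0×10^4 cfu per well; compounds from 1 mg/ml stocks in 5% DMSO. Incubated 24 h. MIC is the lowest concentration with no visible growth under a binocular microscope. Run in duplicate, repeated three times.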

Micrococcus flavus [6] = experiment: Antibacterial activity against Micrococcus flavus ATCC 10240 after 24 hr by microdilution test; type: functional; conditions: ATCC 10240, 24 h; procedure, shortened: as §2
Staphylococcus aureus [7] = experiment: Antibacterial activity against Staphylococcus aureus ATCC 6538 after 24 hr by microdilution test; type: functional; conditions: ATCC 6538, 24 h; procedure, shortened: as §2
Mus musculus [8] = experiment: Antiinflammatory activity in AKR mouse assessed as inhibition of carrageenan-induced paw edema at 0.01 mmol/kg, ip measured after 3.5 hrs of carrageenan-challenge; type: functional
Procedure, shortened: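 AKR mice of both sexes (pregnant females excluded), 6-10 per group, fasted during the experiment. Edema induced by intradermal 0.05 mL of 2% carrageenin into the right hind paw. Compound given at 0.01 mmol/kg ip, suspended in water with Tween-80, at the same time as carrageenin.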

Trichoderma viride [9] = experiment: Fungicidal activity against Trichoderma viride IAM 5061 after 72 hrs by serial subcultivation method; type: functional; conditions: IAM 5061, 72 h
[10] = Inhibition of soybean lipoxygenase assessed as inhibition of sodium linolate conversion to 13-hydroperoxylinoleic acid after 4 mins by spectrophotometry; set-up: species or system Glycine max
Staphylococcus aureus [11] = experiment: Bactericidal activity against Staphylococcus aureus ATCC 6538 after 72 hrs by serial subcultivation method; type: functional; conditions: ATCC 6538, 72 h
Aspergillus fumigatus [12] = experiment: Fungicidal activity against Aspergillus fumigatus after 72 hrs by serial subcultivation method; type: functional
Pseudomonas aeruginosa [13] = experiment: Antibacterial activity against Pseudomonas aeruginosa ATCC 27853 after 24 hr by microdilution test; type: functional; conditions: ATCC 27853, 24 h; procedure, shortened: as §2
Penicillium ochrochloron [14] = experiment: Antifungal activity against Penicillium ochrochloron ATCC 9112 after 72 hrs by serial dilution technique; type: functional; conditions: ATCC 9112, 72 h; procedure, shortened: as §1
Escherichia coli [15] = experiment: Antibacterial activity against Escherichia coli ATCC 35210 after 24 hr by microdilution test; type: functional; conditions: ATCC 35210, 24 h; procedure, shortened: as §2
Listeria monocytogenes [16] = experiment: Bactericidal activity against Listeria monocytogenes NCTC 7973 after 72 hrs by serial subcultivation method; type: functional; conditions: NCTC 7973, 72 h
[17] = target: T1, Prostaglandin G/H synthase 1 (Ovis aries) (UniProt P05979); experiment: Inhibition of ovine COX1 assessed as inhibition of PGF2a production by enzyme immunoassay; set-up: concentration or dose not given beside the values
T1 sequence (whole entry): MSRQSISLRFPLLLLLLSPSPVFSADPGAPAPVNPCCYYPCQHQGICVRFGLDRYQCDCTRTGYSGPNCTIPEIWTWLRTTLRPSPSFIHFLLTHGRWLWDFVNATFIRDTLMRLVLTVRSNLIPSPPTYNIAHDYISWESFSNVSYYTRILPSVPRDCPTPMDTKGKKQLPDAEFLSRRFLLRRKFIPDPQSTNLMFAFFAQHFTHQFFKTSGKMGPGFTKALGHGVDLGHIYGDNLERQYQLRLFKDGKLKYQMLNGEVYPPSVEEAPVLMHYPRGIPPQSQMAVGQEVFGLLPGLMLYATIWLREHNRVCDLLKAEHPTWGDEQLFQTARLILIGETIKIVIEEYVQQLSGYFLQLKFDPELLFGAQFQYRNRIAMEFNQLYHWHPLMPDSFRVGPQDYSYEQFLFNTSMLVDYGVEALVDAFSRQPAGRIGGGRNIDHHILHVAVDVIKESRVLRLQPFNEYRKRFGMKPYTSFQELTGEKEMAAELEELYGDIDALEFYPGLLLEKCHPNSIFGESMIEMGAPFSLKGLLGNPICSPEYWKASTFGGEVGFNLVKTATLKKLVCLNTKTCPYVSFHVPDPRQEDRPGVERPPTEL
Procedure, shortened: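 Ovine COX-1 from a commercial screening kit, tested with 0.1 µM arachidonic acid, which is below the saturating level. COX-derived PGH2 is reduced by SnCl2 to PGF2a, quantified by enzyme immunoassay with a broad prostaglandin antibody. At least triplicate.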

Pseudomonas aeruginosa [18] = experiment: Bactericidal activity against Pseudomonas aeruginosa ATCC 27853 after 72 hrs by serial subcultivation method; type: functional; conditions: ATCC 27853, 72 h
Aspergillus fumigatus [19] = experiment: Antifungal activity against Aspergillus fumigatus after 72 hrs by serial dilution technique; type: functional; procedure, shortened: as §1
Escherichia coli [20] = experiment: Bactericidal activity against Escherichia coli ATCC 35210 after 72 hrs by serial subcultivation method; type: functional; conditions: ATCC 35210, 72 h
Aspergillus flavus [21] = experiment: Fungicidal activity against Aspergillus flavus ATCC 9643 after 72 hrs by serial subcultivation method; type: functional; conditions: ATCC 9643, 72 h
Micrococcus flavus [22] = experiment: Bactericidal activity against Micrococcus flavus ATCC 10240 after 72 hrs by serial subcultivation method; type: functional; conditions: ATCC 10240, 72 h
Penicillium ochrochloron [23] = experiment: Fungicidal activity against Penicillium ochrochloron ATCC 9112 after 72 hrs by serial subcultivation method; type: functional; conditions: ATCC 9112, 72 h
Aspergillus niger [24] = experiment: Antifungal activity against Aspergillus niger ATCC 6275 after 72 hrs by serial dilution technique; type: functional; conditions: ATCC 6275, 72 h; procedure, shortened: as §1
Talaromyces funiculosus [25] = experiment: Antifungal activity against Penicillium funiculosum ATCC 36839 after 72 hrs by serial dilution technique; type: functional; conditions: ATCC 36839, 72 h; procedure, shortened: as §1
Mus musculus [26] = experiment: Acute toxicity in AKR mouse up to 0.5 mmol/kg, ip; type: organism-based; conditions: in vivo
Aspergillus niger [27] = experiment: Fungicidal activity against Aspergillus niger ATCC 6275 after 72 hrs by serial subcultivation method; type: functional; conditions: ATCC 6275, 72 h
Listeria monocytogenes [28] = experiment: Antibacterial activity against Listeria monocytogenes NCTC 7973 after 24 hr by microdilution test; type: functional; conditions: NCTC 7973, 24 h; procedure, shortened: as §2

Compound | MBC (Bacillus cereus [1]) | MIC (Trichoderma viride [2]) | MFC (Talaromyces funiculosus [3]) | MIC (Aspergillus flavus [4]) | MIC (Bacillus cereus [5]) | MIC (Micrococcus flavus [6]) | MIC (Staphylococcus aureus [7]) | inhibition in vivo at 10 µmol/kg (Mus musculus [8]) | MFC (Trichoderma viride [9]) | IC50 ([10]; read-out: IC50) | MBC (Staphylococcus aureus [11]) | MFC (Aspergillus fumigatus [12]) | MIC (Pseudomonas aeruginosa [13]) | MIC (Escherichia coli [15]) | MBC (Listeria monocytogenes [16]) | inhibition ([17]; concentration not given here) | MBC (Pseudomonas aeruginosa [18]) | MBC (Escherichia coli [20]) | MBC (Micrococcus flavus [22]) | MIC (Listeria monocytogenes [28]) | further results
O=C1N/C(=N\c2nccs2)S/C1=C\c1ccc(Br)cc1 | 54.6 µM (≈ 20 µg/mL) | 13.7 µM (≈ 5.02 µg/mL) | 27.3 µM (≈ 10 µg/mL) | 13.7 µM (≈ 5.02 µg/mL) | 20.5 µM (≈ 7.51 µg/mL) | 27.3 µM (≈ 10 µg/mL) | 13.7 µM (≈ 5.02 µg/mL) | 42.2% | 27.3 µM (≈ 10 µg/mL) | 66 µM | 27.3 µM (≈ 10 µg/mL) | 27.3 µM (≈ 10 µg/mL) | 27.3 µM (≈ 10 µg/mL) | 27.3 µM (≈ 10 µg/mL) | 54.6 µM (≈ 20 µg/mL) | 67% | 54.6 µM (≈ 20 µg/mL) | 54.6 µM (≈ 20 µg/mL) | 54.6 µM (≈ 20 µg/mL) | 27.3 µM (≈ 10 µg/mL) | MIC (Penicillium ochrochloron [14]): 13.7 µM (≈ 5.02 µg/mL); MIC (Aspergillus fumigatus [19]): 13.7 µM (≈ 5.02 µg/mL); MFC (Aspergillus flavus [21]): 27.3 µM (≈ 10 µg/mL); MFC (Penicillium ochrochloron [23]): 27.3 µM (≈ 10 µg/mL); MIC (Aspergillus niger [24]): 13.7 µM (≈ 5.02 µg/mL); MIC (Talaromyces funiculosus [25]): 20.5 µM (≈ 7.51 µg/mL); Activity (Mus musculus [26]): Non-toxic; MFC (Aspergillus niger [27]): 27.3 µM (≈ 10 µg/mL)
CC1(C)S[C@@H]2[C@H](NC(=O)[C@H](N)c3ccccc3)C(=O)N2[C@H]1C(=O)O [AMPICILLIN] | 372 µM (≈ 130 µg/mL) | – | – | – | 248 µM (≈ 86.7 µg/mL) | 248 µM (≈ 86.7 µg/mL) | 248 µM (≈ 86.7 µg/mL) | – | – | – | 372 µM (≈ 130 µg/mL) | – | 744 µM (≈ 260 µg/mL) | 372 µM (≈ 130 µg/mL) | 744 µM (≈ 260 µg/mL) | – | 1240 µM (≈ 433 µg/mL) | 492 µM (≈ 172 µg/mL) | 372 µM (≈ 130 µg/mL) | 372 µM (≈ 130 µg/mL) | –
CN(C)c1ccc(/C=C2\S/C(=N/c3nccs3)NC2=O)cc1 | 15.2 µM (≈ 5.02 µg/mL) | 7.6 µM (≈ 2.51 µg/mL) | 15.2 µM (≈ 5.02 µg/mL) | 15.2 µM (≈ 5.02 µg/mL) | 7.6 µM (≈ 2.51 µg/mL) | 7.6 µM (≈ 2.51 µg/mL) | 30.3 µM (≈ 10 µg/mL) | 67.3% | 15.2 µM (≈ 5.02 µg/mL) | 95 µM | 60.6 µM (≈ 20 µg/mL) | 15.2 µM (≈ 5.02 µg/mL) | 30.3 µM (≈ 10 µg/mL) | 7.6 µM (≈ 2.51 µg/mL) | 60.6 µM (≈ 20 µg/mL) | 50% | 60.6 µM (≈ 20 µg/mL) | 15.2 µM (≈ 5.02 µg/mL) | 15.2 µM (≈ 5.02 µg/mL) | 30.3 µM (≈ 10 µg/mL) | MIC (Penicillium ochrochloron [14]): 7.6 µM (≈ 2.51 µg/mL); MIC (Aspergillus fumigatus [19]): 15.2 µM (≈ 5.02 µg/mL); MFC (Aspergillus flavus [21]): 15.2 µM (≈ 5.02 µg/mL); MFC (Penicillium ochrochloron [23]): 15.2 µM (≈ 5.02 µg/mL); MIC (Aspergillus niger [24]): 15.2 µM (≈ 5.02 µg/mL); MIC (Talaromyces funiculosus [25]): 7.6 µM (≈ 2.51 µg/mL); Activity (Mus musculus [26]): Non-toxic; MFC (Aspergillus niger [27]): 15.2 µM (≈ 5.02 µg/mL)
COc1ccc2cc([C@H](C)C(=O)O)ccc2c1 [NAPROXEN] | – | – | – | – | – | – | – | – | – | – | – | – | – | – | – | 46% | – | – | – | – | inhibition (Mus musculus [8]): inactive; IC50 [10]: Not Active
COc1ccc2c(c1)c(CC(=O)O)c(C)n2C(=O)c1ccc(Cl)cc1 [INDOMETHACIN] | – | – | – | – | – | – | – | – | – | – | – | – | – | – | – | – | – | – | – | – | IC50 [10]: Not Active; inhibition [17]: inactive

Source: ChEMBL document CHEMBL2311431, “Synthesis and biological evaluation of some 5-arylidene-2-(1,3-thiazol-2-ylimino)-1,3-thiazolidin-4-ones as dual anti-inflammatory/antimicrobial agents” (Bioorg Med Chem, 2013)
